In brackets after ≈: the same amount, converted by molar mass.
Columns and labels:
[1] = AUC (0 to infinity) in C57BL/6 mouse brain at 2 mg/kg, iv; format: ADME, organism-based; parameters: time infinity, dose 2 mg/kg, route intravenous
Method in brief: (§1)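 Male C57BL/6 mice received a single intravenous dose of 2 mg/kg, formulated at 1 mg/mL in 50% 1-methyl-2-pyrrolidinone in saline. Plasma and brain concentrations were followed to derive PK parameters. Brain to plasma ratio was calculated from AUC.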

[2] = Tmax in C57BL/6 mouse plasma at 2 mg/kg, iv; format: ADME, organism-based; parameters: dose 2 mg/kg, route intravenous; method in brief: as §1
[3] = Ratio of AUC (0 to 24 hrs) in C57BL/6 mouse brain to AUC (0 to 24 hrs) in C57BL/6 mouse plasma at 2 mg/kg, iv; format: ADME, organism-based; parameters: dose 2 mg/kg, route intravenous; conditions: read-out: Ratio AUC
Method in brief: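 Male C57BL/6 mice were given a single intravenous dose of 2 mg/kg, formulated at 1 mg/mL in 50% 1-methyl-2-pyrrolidinone in saline. Plasma and brain exposure profiles were collected, and the brain-to-plasma ratio was derived from the AUC values of the two tissues.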

[4] = Cmax in C57BL/6 mouse brain at 2 mg/kg, iv; format: ADME, organism-based; parameters: dose 2 mg/kg, route intravenous; method in brief: as §1
Cytochrome P450 3A4 = Cytochrome P450 3A4 (Homo sapiens, UniProt P08684); test: Inhibition of CYP3A4 (unknown origin); format: ADME
Chain of Cytochrome P450 3A4 (P08684 whole entry): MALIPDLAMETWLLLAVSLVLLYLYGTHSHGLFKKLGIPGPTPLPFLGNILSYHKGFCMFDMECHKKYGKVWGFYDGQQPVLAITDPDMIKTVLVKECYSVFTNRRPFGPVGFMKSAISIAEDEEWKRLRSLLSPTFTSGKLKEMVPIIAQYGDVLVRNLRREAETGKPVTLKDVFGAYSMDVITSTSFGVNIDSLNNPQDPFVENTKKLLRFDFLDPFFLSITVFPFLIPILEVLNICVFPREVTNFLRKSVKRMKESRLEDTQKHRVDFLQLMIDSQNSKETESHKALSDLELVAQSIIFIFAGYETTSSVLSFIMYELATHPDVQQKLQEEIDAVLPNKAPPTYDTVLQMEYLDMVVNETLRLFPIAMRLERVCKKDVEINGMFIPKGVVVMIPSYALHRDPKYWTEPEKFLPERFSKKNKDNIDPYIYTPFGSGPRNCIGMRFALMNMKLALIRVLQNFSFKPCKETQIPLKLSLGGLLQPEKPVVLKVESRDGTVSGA

Mus musculus [5] = test: Toxicity in mouse assessed as increase in body temperature at 30 mg/kg, po measured at 6 hrs; format: organism-based; parameters: dose 30 mg/kg, route oral; conditions: in vivo
Method in brief: (§2)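 Behavioral safety study in mice given single oral doses of 3, 10 and 30 mg/kg. Tremors, tail pinch response, body temperature, pupil size and body weight were scored at 2 and 6 h post dose. Clinical signs were observed over one week after dosing.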

[6] = Genotoxicity in micronucleus (unknown origin)
[7] = Tmax in C57BL/6 mouse brain at 2 mg/kg, iv; format: ADME, organism-based; parameters: dose 2 mg/kg, route intravenous; method in brief: as §1
[8] = Half life in C57BL/6 mouse plasma at 10 mg/kg, po; format: ADME, organism-based; parameters: dose 10 mg/kg, route oral
Method in brief: (§3)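 Male C57BL/6 mice were dosed orally at 10 mg/kg, formulated at 1 mg/mL in 5% DMSO/0.5% MC/0.2% tween 80. Plasma and brain were sampled for PK parameters. Brain to plasma ratio was based on AUC0-24.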

Histamine H3 receptor = Histamine H3 receptor (Rattus norvegicus, UniProt Q9QYN8); test: Displacement of [3H]N-alpha-methylhistamine from recombinant rat histamine H3 receptor transfected in CHO cell membranes after 1 hr by scintillation counting analysis; parameters: species or system Membrane
Chain of Histamine H3 receptor (Q9QYN8 whole entry): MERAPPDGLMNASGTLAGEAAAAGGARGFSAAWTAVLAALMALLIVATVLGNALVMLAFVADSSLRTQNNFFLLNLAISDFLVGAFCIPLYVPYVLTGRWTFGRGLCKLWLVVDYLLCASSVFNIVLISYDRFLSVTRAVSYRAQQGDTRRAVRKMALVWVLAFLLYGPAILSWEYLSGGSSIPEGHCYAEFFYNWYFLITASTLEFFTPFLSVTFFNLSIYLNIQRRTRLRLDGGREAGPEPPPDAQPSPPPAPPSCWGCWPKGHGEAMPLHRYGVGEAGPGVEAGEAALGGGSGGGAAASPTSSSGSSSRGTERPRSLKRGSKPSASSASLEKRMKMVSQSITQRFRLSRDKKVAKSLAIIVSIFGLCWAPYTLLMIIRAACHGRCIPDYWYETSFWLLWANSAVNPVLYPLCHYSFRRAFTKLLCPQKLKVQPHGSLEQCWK
Method in brief: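 Radioligand displacement of [3H]N-α-methylhistamine using membranes from CHO cells stably transfected with recombinant human or rat H3 receptor. Ki is presented as a range of multiple experiments (n ≥ 3).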

Mus musculus [9] = test: Toxicity in mouse assessed as increase in tail pinch at 30 mg/kg, po measured at 6 hrs; format: organism-based; parameters: dose 30 mg/kg, route oral; conditions: in vivo; method in brief: as §2
Cytochrome P450 1A2 = biological target: T1, Cytochrome P450 1A2 (Homo sapiens, UniProt P05177); test: Inhibition of CYP1A2 (unknown origin); format: ADME
T1 sequence (P05177 whole entry): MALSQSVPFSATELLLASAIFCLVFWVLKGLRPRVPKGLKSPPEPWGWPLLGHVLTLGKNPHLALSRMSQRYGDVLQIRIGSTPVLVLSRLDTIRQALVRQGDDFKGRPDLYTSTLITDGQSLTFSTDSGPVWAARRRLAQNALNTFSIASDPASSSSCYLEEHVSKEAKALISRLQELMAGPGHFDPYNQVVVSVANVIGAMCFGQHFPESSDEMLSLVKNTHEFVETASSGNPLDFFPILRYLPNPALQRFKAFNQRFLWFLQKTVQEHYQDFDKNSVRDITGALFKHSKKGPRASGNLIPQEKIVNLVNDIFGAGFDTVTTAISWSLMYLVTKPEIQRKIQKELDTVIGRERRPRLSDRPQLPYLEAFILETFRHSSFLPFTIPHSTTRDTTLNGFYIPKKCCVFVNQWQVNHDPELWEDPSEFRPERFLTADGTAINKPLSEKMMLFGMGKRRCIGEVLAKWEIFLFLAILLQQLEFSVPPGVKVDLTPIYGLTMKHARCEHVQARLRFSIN

[10] = Half life in C57BL/6 mouse plasma at 2 mg/kg, iv; format: ADME, organism-based; parameters: dose 2 mg/kg, route intravenous; method in brief: as §1
[11] = AUC (0 to infinity) in C57BL/6 mouse plasma at 2 mg/kg, iv; format: ADME, organism-based; parameters: time infinity, dose 2 mg/kg, route intravenous; method in brief: as §1
Mus musculus [12] = test: Toxicity in mouse assessed as appearance of tremor at 30 mg/kg, po measured at 2 hrs; format: organism-based; parameters: dose 30 mg/kg, route oral; conditions: in vivo; method in brief: as §2
[13] = Solubility of the compound in PBS buffer at pH 7.4; format: physicochemical
Method in brief: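 Solubility measured in PBS at pH 7.4.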

hERG (KCNH2) [14] = biological target: T2, hERG (KCNH2) (Homo sapiens, UniProt Q12809); test: Inhibition of human ERG transfected in CHO cells at 1 uM by patch clamp assay relative to control; format: cell-based; conditions: CHO cells transfected with human ERG
T2 sequence (Q12809 whole entry): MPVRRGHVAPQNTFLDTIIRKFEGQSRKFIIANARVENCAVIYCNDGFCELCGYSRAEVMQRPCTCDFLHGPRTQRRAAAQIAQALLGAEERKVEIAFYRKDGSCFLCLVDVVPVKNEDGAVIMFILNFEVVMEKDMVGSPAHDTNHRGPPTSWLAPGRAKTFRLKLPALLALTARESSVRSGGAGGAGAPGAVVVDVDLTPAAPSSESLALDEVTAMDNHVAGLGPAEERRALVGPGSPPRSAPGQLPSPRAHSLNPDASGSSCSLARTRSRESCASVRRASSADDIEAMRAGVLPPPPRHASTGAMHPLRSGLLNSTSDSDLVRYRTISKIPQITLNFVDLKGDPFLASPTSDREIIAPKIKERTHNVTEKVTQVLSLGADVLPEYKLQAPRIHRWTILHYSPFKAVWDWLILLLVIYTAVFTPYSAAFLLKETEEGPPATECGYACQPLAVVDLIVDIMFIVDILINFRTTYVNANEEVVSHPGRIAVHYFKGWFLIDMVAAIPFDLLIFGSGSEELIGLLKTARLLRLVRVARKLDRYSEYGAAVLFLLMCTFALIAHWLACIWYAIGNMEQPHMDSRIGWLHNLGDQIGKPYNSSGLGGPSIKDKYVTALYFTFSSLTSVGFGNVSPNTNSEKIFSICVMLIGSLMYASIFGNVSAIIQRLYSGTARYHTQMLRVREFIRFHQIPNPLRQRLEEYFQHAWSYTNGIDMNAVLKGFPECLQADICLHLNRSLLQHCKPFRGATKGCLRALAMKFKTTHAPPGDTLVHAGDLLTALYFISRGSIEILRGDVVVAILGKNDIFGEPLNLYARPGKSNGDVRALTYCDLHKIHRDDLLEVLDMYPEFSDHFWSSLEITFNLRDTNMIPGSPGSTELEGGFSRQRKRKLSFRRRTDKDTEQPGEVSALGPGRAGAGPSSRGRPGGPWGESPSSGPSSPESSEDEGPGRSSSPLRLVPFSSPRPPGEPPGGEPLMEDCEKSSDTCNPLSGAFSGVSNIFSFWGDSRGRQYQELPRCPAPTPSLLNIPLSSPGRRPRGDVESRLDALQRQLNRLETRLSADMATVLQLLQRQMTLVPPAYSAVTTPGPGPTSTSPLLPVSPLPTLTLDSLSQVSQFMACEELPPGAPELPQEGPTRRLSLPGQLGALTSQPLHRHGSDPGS
Method in brief: (§4)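 Whole-cell patch clamp on CHO cells stably transfected with the human ERG gene.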

[15] = biological target: Voltage-gated inwardly rectifying potassium channel KCNH2 (Homo sapiens, UniProt Q12809); test: Inhibition of human ERG transfected in CHO cells by patch clamp assay; format: cell-based; method in brief: as §4
Chain of Voltage-gated inwardly rectifying potassium channel KCNH2 (Q12809 whole entry): as above

[16] = Tmax in C57BL/6 mouse brain at 10 mg/kg, po; format: ADME, organism-based; parameters: dose 10 mg/kg, route oral; method in brief: as §3
hERG (KCNH2) [17] = biological target: T2, hERG (KCNH2); test: Inhibition of human ERG transfected in CHO cells at 10 uM by patch clamp assay relative to control; format: cell-based; conditions: CHO cells transfected with human ERG; method in brief: as §4
[18] = Volume of distribution at steady state in C57BL/6 mouse at 2 mg/kg, iv; format: ADME, organism-based; parameters: dose 2 mg/kg, route intravenous; conditions: in vivo, read-out: Vdss; method in brief: as §1
[19] = Half life in C57BL/6 mouse brain at 10 mg/kg, po; format: ADME, organism-based; parameters: dose 10 mg/kg, route oral; method in brief: as §3
Mus musculus [20] = test: Toxicity in mouse assessed as effect on body weight at 3 to 30 mg/kg, po; format: organism-based; parameters: dose 3-30 mg/kg, route oral; conditions: in vivo; method in brief: as §2

With `Cc1cc(N2CC[C@H](N3CCC[C@@H]3C)C2)ccc1NC(=O)c1cc(F)ccc1C` as the compound, how does the AUC(0-inf) [1] read?
The AUC(0-inf) was 2.6 µg·h/mL.

What about the Tmax [2] of the same compound?
Its Tmax is 4.98 min.

What about the Kp [3] of the same compound?
The Kp was 4.7.

And the Cmax [4]?
Its Cmax is 4.82 µg/mL.

And the IC50 (Cytochrome P450 3A4)?
Its IC50 is > 30 µM.

And the Activity (Mus musculus [5])?
Its Activity is “Toxic”.

What about the Activity [6] of the same compound?
Its Activity is “Non-toxic”.

What about the Tmax [7] of the same compound?
The Tmax was 4.98 min.

What about the half-life [8] of the same compound?
Its half-life is 3.6 h.

And the Ki (Histamine H3 receptor)?
The Ki was 0.003 µM.

And the Activity (Mus musculus [9])?
The Activity was “Toxic”.

What about the IC50 (Cytochrome P450 1A2) of the same compound?
Its IC50 is > 30 µM.

And the half-life [10]?
Its half-life is 2.6 h.

And the AUC(0-inf) [11]?
Its AUC(0-inf) is 0.56 µg·h/mL.

What about the Activity (Mus musculus [12]) of the same compound?
Its Activity is “Toxic”.

What about the solubility [13] of the same compound?
The solubility was 0.293 mg/mL (≈ 742 µM).

What about the inhibition at 1 µM (hERG (KCNH2) [14]) of the same compound?
The inhibition at 1 µM was 43.4%.

And the IC50 [15]?
Its IC50 is 1.1 µM.

What about the Tmax [16] of the same compound?
The Tmax was 1 h.

What about the inhibition at 10 µM (hERG (KCNH2) [17]) of the same compound?
Its inhibition at 10 µM is 84.3%.

What about the Vd [18] of the same compound?
The Vd was 5.2 L/kg.

What about the half-life [19] of the same compound?
Its half-life is 3.5 h.

What about the Activity (Mus musculus [20]) of the same compound?
Its Activity is “Non-toxic”.
